Experimental data reported in ChEMBL document CHEMBL4043300, “2 H-1,2,3-Triazole-Based Dipeptidyl Nitriles: Potent, Selective, and Trypanocidal Rhodesain Inhibitors by Structure-Based Design” (J Med Chem, 2018).
Values after ≈ are worked out from the molar mass of the structure shown.

Legend:
L6 = assay: Cytotoxicity against rat L6 cells after 72 hrs by Alamar blue assay; assay type: cell-based; conditions: L6, 72 h
Method in brief: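 Rat skeletal myoblast L6 cells in an Alamar Blue growth-inhibition assay. Value is the mean of at least 2 measurements.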

[1] = test system: Trypanosoma brucei rhodesiense; assay: Antitrypanosomal activity against bloodstream form of Trypanosoma brucei rhodesiense STIB 900 assessed as parasite growth inhibition after 72 hrs by Alamar blue assay; assay type: functional; conditions: STIB 900, 72 h
Method in brief: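 Standard 72 h growth-inhibition assay with STIB 900 bloodstream trypomastigotes and Alamar Blue read-out. Value is the mean of at least 2 measurements.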

Procathepsin L = Procathepsin L (Homo sapiens, UniProt P07711); assay: Inhibition of human CatL using Cbz-Phe-Arg-AMC as substrate measured over 30 mins by fluorimetric method
Sequence of Procathepsin L (P07711 whole entry): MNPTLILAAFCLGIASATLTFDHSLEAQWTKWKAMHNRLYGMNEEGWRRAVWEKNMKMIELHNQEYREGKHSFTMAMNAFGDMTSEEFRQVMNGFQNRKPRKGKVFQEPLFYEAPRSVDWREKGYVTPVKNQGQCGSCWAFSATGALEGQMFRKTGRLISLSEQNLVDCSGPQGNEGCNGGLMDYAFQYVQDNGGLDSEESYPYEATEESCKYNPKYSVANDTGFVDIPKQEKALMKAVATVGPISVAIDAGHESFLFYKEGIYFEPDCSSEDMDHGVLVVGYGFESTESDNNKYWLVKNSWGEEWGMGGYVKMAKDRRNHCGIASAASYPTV
Method in brief: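 Human cathepsin L in a fluorimetric assay in 50 mM Tris pH 6.5, 5 mM EDTA, 200 mM NaCl, 0.005% Brij35 at 25 °C. Ki was calculated from IC50 by Cheng-Prusoff. Value is the average of two measurements, each in duplicate.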

[2] = Selectivity index, ratio of Ki for human CatL to Ki for Trypanosoma brucei rhodesiense rhodesain
Method in brief: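 Ki(hCatL)/Ki(RD). Fluorimetric assays at 25 °C: RD in 50 mM sodium acetate pH 5.5; hCatL in 50 mM Tris pH 6.5; both buffers with 5 mM EDTA, 200 mM NaCl, 0.005% Brij35. Ki derived from IC50 by Cheng-Prusoff. Each value is the mean of two measurements, each done in duplicate.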

[3] = test system: Trypanosoma brucei rhodesiense; assay: Antitrypanosomal activity against bloodstream form of Trypanosoma brucei rhodesiense STIB 900 infected in NMRI mouse assessed as reduction of parasitemia at 50 mg/kg, po administered for 3 consecutive days starting 1 day post infection measured at 24 hrs post last dose relative to control; assay type: functional; parameters: scale not given: the % may be the effect or the level left
Method in brief: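 Female mice infected with STIB900 were dosed orally at 50 mg/kg/day on three consecutive days, starting 1 day post-infection. Compound was in 100% DMSO diluted 10-fold in distilled water, given at 0.1 mL/10 g. Tail-blood parasitaemia was measured 24 h after the last dose versus 4 untreated infected controls. Values are means of 2 mice.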

Rhodesain = Rhodesain (Trypanosoma brucei rhodesiense, UniProt Q95PM0); assay: Inhibition of Trypanosoma brucei rhodesiense rhodesain using Cbz-Phe-Arg-AMC as substrate by fluorimetric method
Sequence of Rhodesain (Q95PM0 whole entry): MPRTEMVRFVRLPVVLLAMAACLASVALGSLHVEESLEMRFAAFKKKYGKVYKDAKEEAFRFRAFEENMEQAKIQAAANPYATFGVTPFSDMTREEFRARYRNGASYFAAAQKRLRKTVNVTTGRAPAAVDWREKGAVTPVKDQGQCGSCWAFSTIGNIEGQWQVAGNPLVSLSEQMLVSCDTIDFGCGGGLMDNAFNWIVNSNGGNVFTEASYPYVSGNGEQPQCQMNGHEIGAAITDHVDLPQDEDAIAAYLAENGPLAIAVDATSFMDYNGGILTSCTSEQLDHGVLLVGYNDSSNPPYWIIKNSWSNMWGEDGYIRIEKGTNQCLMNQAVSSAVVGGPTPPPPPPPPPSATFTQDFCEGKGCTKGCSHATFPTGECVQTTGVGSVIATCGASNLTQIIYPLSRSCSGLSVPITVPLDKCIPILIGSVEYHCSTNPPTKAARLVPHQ
Method in brief: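 Fluorescence-based assay run at 25 °C in 50 mM sodium acetate pH 5.5 with 5 mM EDTA, 200 mM NaCl and 0.005% Brij35. IC50 values were converted to Ki with the Cheng-Prusoff equation. Values are the average of two measurements, each done in duplicate.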

[4] = test system: Trypanosoma brucei rhodesiense; assay: Antitrypanosomal activity against bloodstream form of Trypanosoma brucei rhodesiense STIB 900 assessed as parasite growth inhibition after 24 hrs by Alamar blue assay; assay type: functional; conditions: STIB 900, 24 h
Method in brief: (§1)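 Bloodstream STIB 900 trypomastigotes, 1x10⁴ per well, exposed to eleven 3-fold serial dilutions at 37 °C/5% CO₂ for the stated pulse time. Parasites were then pelleted and washed four times, and an aliquot was regrown 72 h drug-free in triplicate plates. Resazurin was added for 2–4 h, fluorescence read at ex 536/em 588 nm, and IC50 taken by linear regression of sigmoidal curves. Melarsoprol served as control.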

[5] = test system: Trypanosoma brucei rhodesiense; assay: Antitrypanosomal activity against bloodstream form of Trypanosoma brucei rhodesiense STIB 900 assessed as parasite growth inhibition after 2 hrs by Alamar blue assay; assay type: functional; conditions: STIB 900, 2 h; method in brief: as §1
[6] = Selectivity index, ratio of IC50 for rat L6 cells to IC50 for bloodstream form of Trypanosoma brucei rhodesiense STIB 900; assay type: toxicity; conditions: read-out: Ratio IC50
Method in brief: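 Ratio of L-6 rat skeletal myoblast IC50 to T. b. rhodesiense STIB 900 bloodstream trypomastigote IC50, both from Alamar Blue growth-inhibition assays. Each IC50 is the mean of at least 2 measurements.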

[7] = Solubility of the compound at pH 6.5 by LYSA; assay type: physicochemical; conditions: buffer
Method in brief: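 Lyophilization solubility assay at pH 6.5.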

[8] = test system: Trypanosoma brucei rhodesiense; assay: Antitrypanosomal activity against bloodstream form of Trypanosoma brucei rhodesiense STIB 900 assessed as parasite growth inhibition after 6 hrs by Alamar blue assay; assay type: functional; conditions: STIB 900, 6 h; method in brief: as §1
[9] = test system: Trypanosoma brucei rhodesiense; assay: Antitrypanosomal activity against bloodstream form of Trypanosoma brucei rhodesiense STIB 900 assessed as parasite growth inhibition after 48 hrs by Alamar blue assay; assay type: functional; conditions: STIB 900, 48 h; method in brief: as §1
[10] = test system: Trypanosoma brucei rhodesiense; assay: Antitrypanosomal activity against bloodstream form of Trypanosoma brucei rhodesiense STIB 900 assessed as parasite growth inhibition after 16 hrs by Alamar blue assay; assay type: functional; conditions: STIB 900, 16 h; method in brief: as §1
[11] = Clearance in C57BL/6J mouse at 1.5 mg/kg, iv as bolus dose by LC-MS/MS analysis; assay type: ADME, organism-based; conditions: in vivo
Method in brief: (§2)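 Mice given single i.v. dose in N-methylpyrrolidinone / 40% (v/v) aqueous hydroxypropyl-γ-cyclodextrin (30/70 v/v). Blood into K₂EDTA at 5 min, 15 min, 30 min, 1, 2, 4, 8 h, sublingually or by terminal cardiac puncture under isoflurane. Plasma spun at 3000 × g, 5 min, 4 °C, stored at -20 °C. Plasma levels by LC–MS/MS; parameters by non-compartmental analysis.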

[12] = Unbound fraction in human plasma; assay type: ADME, cell-free
Cytochrome P450 2D6 = Cytochrome P450 2D6 (Homo sapiens, UniProt P10635); assay: Inhibition of CYP2D6 in human liver microsomes using AMMC as substrate by fluorescence assay; assay type: ADME
Sequence of Cytochrome P450 2D6 (P10635 whole entry): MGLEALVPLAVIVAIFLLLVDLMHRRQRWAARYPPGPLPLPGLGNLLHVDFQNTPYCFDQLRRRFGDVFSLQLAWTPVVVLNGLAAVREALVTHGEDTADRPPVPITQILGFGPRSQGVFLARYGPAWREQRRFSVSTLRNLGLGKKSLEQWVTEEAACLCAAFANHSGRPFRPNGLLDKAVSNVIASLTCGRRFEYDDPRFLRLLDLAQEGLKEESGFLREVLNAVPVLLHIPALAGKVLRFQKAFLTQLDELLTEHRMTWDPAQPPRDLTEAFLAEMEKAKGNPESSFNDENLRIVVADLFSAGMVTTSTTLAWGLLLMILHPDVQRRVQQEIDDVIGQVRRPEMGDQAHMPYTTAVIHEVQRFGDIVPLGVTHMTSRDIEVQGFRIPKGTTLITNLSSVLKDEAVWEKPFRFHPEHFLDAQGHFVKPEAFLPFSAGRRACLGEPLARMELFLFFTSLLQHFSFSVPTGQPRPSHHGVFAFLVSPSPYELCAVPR
Method in brief: (§3)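 Human liver microsomes with CYP-selective substrate metabolism reactions for 2C9, 2D6 and 3A4.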

Cytochrome P450 3A4 = Cytochrome P450 3A4 (Homo sapiens, UniProt P08684); assay: Inhibition of CYP3A4 in human liver microsomes using DBF as substrate by fluorescence assay; assay type: ADME; method in brief: as §3
Sequence of Cytochrome P450 3A4 (P08684 whole entry): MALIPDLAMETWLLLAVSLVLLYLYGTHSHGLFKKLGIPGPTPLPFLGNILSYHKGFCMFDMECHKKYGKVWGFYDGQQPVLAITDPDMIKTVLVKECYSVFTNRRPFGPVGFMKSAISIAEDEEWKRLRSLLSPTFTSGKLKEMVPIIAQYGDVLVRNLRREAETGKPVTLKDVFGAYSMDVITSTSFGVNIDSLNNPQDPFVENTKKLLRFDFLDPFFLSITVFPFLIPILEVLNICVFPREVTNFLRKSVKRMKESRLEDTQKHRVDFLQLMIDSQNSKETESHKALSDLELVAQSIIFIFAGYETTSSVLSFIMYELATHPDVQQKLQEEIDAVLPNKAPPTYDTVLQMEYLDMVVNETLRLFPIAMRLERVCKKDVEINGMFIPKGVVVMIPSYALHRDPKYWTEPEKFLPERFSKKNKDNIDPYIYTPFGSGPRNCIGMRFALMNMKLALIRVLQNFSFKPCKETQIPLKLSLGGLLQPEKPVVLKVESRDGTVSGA

[13] = Octanol-water intrinsic distribution co-efficient, log D of the compound at 100 uM at pH 7.4 after 16 to 22 hrs by CAMDIS assay; assay type: physicochemical
Method in brief: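 Octanol/aqueous buffer (pH 7.4) intrinsic distribution coefficient measured in the CAMDIS carrier-mediated distribution system.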

[14] = Permeability of the compound after 15 hrs by PAMPA; assay type: physicochemical; conditions: read-out: permeability
[15] = Volume of distribution at steady state in C57BL/6J mouse at 1.5 mg/kg, iv as bolus dose by LC-MS/MS analysis; assay type: ADME, organism-based; conditions: in vivo, read-out: Vdss; method in brief: as §2
[16] = Intrinsic clearance in human liver microsomes at 2 uM after 30 mins in presence of NADPH by LC-MS/MS method; assay type: ADME, microsome; conditions: read-out: CLH
[17] = Intrinsic clearance in mouse liver microsomes at 2 uM after 30 mins in presence of NADPH by LC-MS/MS method; assay type: ADME, microsome; conditions: read-out: CLH
Cytochrome P450 2C9 = Cytochrome P450 2C9 (Homo sapiens, UniProt P11712); assay: Inhibition of CYP2C9 in human liver microsomes using MFC as substrate by fluorescence assay; assay type: ADME; method in brief: as §3
Sequence of Cytochrome P450 2C9 (P11712 whole entry): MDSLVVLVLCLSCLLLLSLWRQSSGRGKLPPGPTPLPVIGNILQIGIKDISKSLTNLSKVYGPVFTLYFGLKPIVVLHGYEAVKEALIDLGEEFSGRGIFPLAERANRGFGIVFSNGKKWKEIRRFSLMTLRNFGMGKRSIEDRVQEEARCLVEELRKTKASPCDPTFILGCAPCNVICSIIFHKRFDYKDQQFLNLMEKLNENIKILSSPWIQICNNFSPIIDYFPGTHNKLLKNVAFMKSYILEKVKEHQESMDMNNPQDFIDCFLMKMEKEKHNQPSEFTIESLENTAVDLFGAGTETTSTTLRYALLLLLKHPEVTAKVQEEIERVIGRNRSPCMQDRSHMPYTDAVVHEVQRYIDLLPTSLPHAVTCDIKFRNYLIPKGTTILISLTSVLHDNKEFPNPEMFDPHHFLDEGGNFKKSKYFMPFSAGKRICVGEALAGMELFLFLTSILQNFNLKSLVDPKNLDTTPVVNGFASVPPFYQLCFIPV

[18] = Half life in C57BL/6J mouse at 1.5 mg/kg, iv as bolus dose by LC-MS/MS analysis; assay type: ADME, organism-based; conditions: in vivo; method in brief: as §2

SMILES | IC50 (L6) [nM] | IC50 [1] [nM] | Ki (Procathepsin L) [nM] | Ratio Ki [2] | Activity [3] [%] | Ki (Rhodesain) [nM] | selectivity ratio [6] | solubility [7] [µg/mL] | clearance [11] [mL/min/kg] | fraction unbound [12] | logD at 100 µM [13] | Papp at 15 h [14] [×10⁻⁶ cm/s] | Vd [15] [L/kg] | microsomal CLint at 2 µM [16] [µL/min/mg] | microsomal CLint at 2 µM [17] [µL/min/mg] | half-life [18] [h] | other results
N#CC1(NC(=O)[C@H](Cc2ccc(Cl)c(Cl)c2)NC(=O)c2cnn(C3COC3)n2)CC1 | > 100000 | 8 | 78 | 2.4 | 45.3 | 33 |  |  |  |  |  |  |  |  |  |  | 
N#CC1(NC(=O)[C@H](Cc2ccc(OC(F)(F)F)c(Cl)c2)NC(=O)c2cnn(-c3ccccc3)n2)CC1 | 17900 | 5 | 81.7 | 28 |  | 2.9 | 3580 | < 0.3 |  |  |  |  |  |  |  |  | IC50 [4]: 556 nM; IC50 [5]: > 1000 nM; IC50 [8]: > 1000 nM; IC50 [9]: 462 nM; IC50 [10]: > 1000 nM
Cn1ncc(C(=O)N[C@@H](Cc2ccc(OC(F)(F)F)c(Cl)c2)C(=O)NC2(C#N)CC2)n1 | > 10000 | 40 | 15 | 0.7 | 53.6 | 23 |  | 53 (≈ 116 µM) | 22.8 | 0.226 | 3.09 | 0.12 | 2.7 | < 10 | < 10 | 1.52 | IC50 (Cytochrome P450 2D6): 6000 nM; IC50 (Cytochrome P450 3A4): > 50000 nM; IC50 (Cytochrome P450 2C9): > 50000 nM
Nc1nc(N)nc(Nc2ccc([As]3SCC(CO)S3)cc2)n1 (stereo unspecified) [MELARSOPROL] |  | 4 to 9 |  |  |  |  |  |  |  |  |  |  |  |  |  |  | IC50 [4]: 44 nM; IC50 [5]: > 180 nM; IC50 [8]: 99 nM; IC50 [9]: 26 nM; IC50 [10]: 86 nM
N#CC1(NC(=O)[C@H](Cc2ccc(OC(F)(F)F)c(Cl)c2)NC(=O)c2cnn(C3COC3)n2)CC1 | 96000 | 3 | 25 | 0.8 | 43.1 | 31 | 32000 | 4 (≈ 8.02 µM) |  |  | 2.58 |  |  |  |  |  | 
CC(C)n1ncc(C(=O)N[C@@H](Cc2ccc(OC(F)(F)F)c(Cl)c2)C(=O)NC2(C#N)CC2)n1 | > 10000 | 4 | 4 | 0.2 |  | 18 |  | 4 (≈ 8.25 µM) | 32.9 | 0.0826 | 4.61 | 0.138 | 3 | 11 | 26 | 1.53 | 
N#CC1(NC(=O)[C@H](Cc2ccc(Cl)c(Cl)c2)NC(=O)c2cnn(C3CC(F)(F)C3)n2)CC1 | 54800 | 8 | 64 | 3.6 | 15.8 | 18 | 6840 |  |  |  |  |  |  |  |  |  | 
N#CC1(NC(=O)[C@H](Cc2ccc(OC(F)(F)F)c(Cl)c2)NC(=O)c2cnn(-c3cccnc3)n2)CC1 | > 10000 | 1 | 353 | 10 |  | 36 |  | 4.2 (≈ 8.08 µM) | 22.6 | 0.0395 | 3.7 | 0.447 | 0.8 | < 10 | 11 | 0.94 | IC50 (Cytochrome P450 2D6): 2000 nM; IC50 (Cytochrome P450 3A4): 8000 nM; IC50 (Cytochrome P450 2C9): 7000 nM
N#CC1(NC(=O)[C@H](Cc2ccc(OC(F)(F)F)c(Cl)c2)NC(=O)c2cnn(C3CCNC3)n2)CC1 (stereo partly specified) | 56000 | 0.2 | 14 | 0.2 | 0.4 | 93 | 280000 | 253 (≈ 494 µM) |  |  | 1.33 |  |  |  |  |  | 
N#CC1(NC(=O)[C@H](Cc2ccc(OC(F)(F)F)c(Cl)c2)NC(=O)c2cnn(-c3ccncc3)n2)CC1 | > 10000 | 0.6 | 82 | 5 | 43.3 | 16 |  | 5.2 (≈ 10 µM) |  |  | 3.69 |  |  |  |  |  | 
